The EternaBench riboswitch data

Test system: MS2 coat protein
Assay: apparent Kd, MS2 coat protein; higher = weaker binding; RNA-MaP array; FMN 200 µM where present
Procedure, shortened: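 Designs were transcribed by stalled E. coli RNA polymerase on Illumina sequencing-chip clusters. They were titrated with SNAP-549-labelled MS2 coat protein from 0.7 or 1.5 nM, doubling to 3 µM, in 100 mM Tris-HCl pH 7.5, 80 mM KCl, 4 mM MgCl2, BSA, DTT, yeast tRNA and Tween-20, without and then with constant ligand. The apparent Kd is the median of filtered per-cluster fits after normalisation of green signal to red-channel RNA signal and control-cluster median Fmax.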

[1] = designed as: ON switch for flavin mononucleotide, no ligand
[2] = ligand present: flavin mononucleotide, designed as: ON switch for flavin mononucleotide
[3] = designed as: OFF switch for flavin mononucleotide, no ligand
[4] = ligand present: flavin mononucleotide, designed as: OFF switch for flavin mononucleotide

## AUACUCAUGUAAGGAUAUGCGGCCGUUUCGGCUGCAGAAGGUACUAUAAUACAUGAGGAUCACCCAUGUCUCUCGCAUUGCGAG
[1]
  apparent Kd: 556 nM
[2]
  apparent Kd: 61.4 nM

## UGGUACAUCGGAGGAUAUCAUGUAUAGACAUGAGGAUCACCCAUGUCGUACGAGAGUACGGAGAUUGAGAAGGCCGAUGUACCU
[1]
  apparent Kd: 21 nM
[2]
  apparent Kd: 16.6 nM

## GUCACGAAUGUAGGAUAUCGAGUGGAUAACACUCGAGAAGGACAUGAGGAUCACCCAUGUACUAUGAAAGAUAAUAAACGUGAC
[3]
  apparent Kd: 14.4 nM
[4]
  apparent Kd: 20.4 nM

## ACGAAGAUACAGAAGGGUAUAUUAGUUAAUUAUAAUUUGGUUAUGCACUACAGGAUAUGUUUAACAUGAGGAUCACCCAUGUUC
[1]
  apparent Kd: 13.9 nM
[2]
  apparent Kd: 10.8 nM

## AAAAUGUGUACAUGAGGAUCACCCAUGUAUCGACUCCAAAGCAAGGAUAUGAUCAUGGGAAUUGGUCAGAAGGUGCAGGGUCUG
[1]
  apparent Kd: 205 nM
[2]
  apparent Kd: 25.8 nM

## GUGCCUUGGAAGAAGGCCGAUAGCAAAGCUAUCGGAGGAUAUUCAUACCGGAAACGGACAUGAGGAUCACCCAUGUGGCACAAA
[1]
  apparent Kd: 15.3 nM
[2]
  apparent Kd: 6.96 nM

## GGACGUUACAUCUACAUGAGGAUCACCCAUGUCUCUUGAGAUGAGGAUAUGUAUACGAAUCGUUUAUAGAAGGCAUGUACGUCC
[1]
  apparent Kd: 39.8 nM
[2]
  apparent Kd: 46.4 nM

## CACGGGUCAGGAUAUUGUUAGUUUAGUUGUUUGUAUUAGUUCGAGAAGGGACAUGAGGAUCACCCAUGUGGUCA
[3]
  apparent Kd: 285 nM
[4]
  apparent Kd: 269 nM

## CCCGCCAUACAGAAGGGAAACAUGAGGAUCAGCCGCGACAUGAGGAUCACCCAUGUUUACCUAUUUCAGGAUAUGUACACUCCC
[1]
  apparent Kd: 470 nM
[2]
  apparent Kd: 225 nM

## GGGUACAUCGGAGGAUAUCAUGUAAAUACAUGAGGAUCACCCAUGUCGAUGGAGACAUCGGAGAAUGAGAAGGCCGAUGUACCG
[1]
  apparent Kd: 17.6 nM
[2]
  apparent Kd: 5.34 nM

## UGUAUGGACAGAGGAUAUACCGAUAGGAUCUACUAUCGAAGAAUCCUCACAUGAGGAUCACCCAUGUAGAAGGCUGUCCAUACU
[3]
  apparent Kd: 41.3 nM
[4]
  apparent Kd: 665 nM

## GCUAGGAGUGUGAGGAUAUGCUGAACCUUGGUUCAGCAGAAGGCACAUGAGGAUCACCCAUGUGAAGACCUAGC
[3]
  apparent Kd: 25.7 nM
[4]
  apparent Kd: 149 nM

## CUUUUGUGAGGAUAUCAGUAGUAAAUAAAUAAAAUUAUUACUGAGAAGGCACAUGAGGAUCACCCAUGUUCCUC
[3]
  apparent Kd: 40.1 nM
[4]
  apparent Kd: 192 nM

## UUUUUUGUUGUGAGGAUAUCGUUUUUGUUUUGGAUCGAGAAGGCACAUGAGGAUCACCCAUGUUUGUUGUGGUU
[3]
  apparent Kd: 88.8 nM
[4]
  apparent Kd: 159 nM

## GGAUUACAUGAGGAUCACCCAUGUGAGGAUAUCGAUGUCCUCAGUGGAGUGCGGGACUCGAGAAGGCACUUGGA
[3]
  apparent Kd: 172 nM
[4]
  apparent Kd: 169 nM

## UGCUGUGUCAGAGGAUAUACAUCAAUAAUCCAUUGCAAAUAGCGAUGGACAUGAGGAUCACCCAUGUAGAAGGCUGUCACAGCA
[3]
  apparent Kd: 111 nM
[4]
  apparent Kd: 384 nM

## GUAGCUAUCGGAGGAUAUUCAUACCGGAUACGGACAUGAGGAUCACCCAUGUGCCGAAAGGCUUGGGAGAAGGCCGAUAGCUAC
[1]
  apparent Kd: 108 nM
[2]
  apparent Kd: 16.9 nM

## GGACAUUUACAGAAGGGCAAGUUUUAUAGUGAAUAUUUAGUUCUGACUUGCAGGAUAUGUUGAACAUGAGGAUCACCCAUGUCC
[1]
  apparent Kd: 16.4 nM
[2]
  apparent Kd: 10.5 nM

## AAGCGGGCAGGAUAUGCGUACUCACGGGAAAACUGAAUGGUACAUGAGGAUCACCCAUGUAGAAGGGCUUUGAA
[3]
  apparent Kd: 48.4 nM
[4]
  apparent Kd: 36.3 nM

## GAGAUGUGAGGAUAUCUAGACCGCGGAAGAGCUGCGGUCCGAGAGAAGGCACAUGAGGAUCACCCAUGUGAUGA
[3]
  apparent Kd: 46.2 nM
[4]
  apparent Kd: 145 nM

## CUCACGUUAGUAGGAUAUCCGACAUGAGGAUCACCCAUGUCACUACGCCUCAAGGGAAGGUGUAAGGAGAAGGGCUGAUAAAUA
[1]
  apparent Kd: 178 nM
[2]
  apparent Kd: 88.3 nM

## UUAUACAUUCGAGGAUAUCGGAGAGAAAUCUUUCGAGAAGGCGAUUCAUGAUGUAUUAUCCUGGACAUGAGGAUCACCCAUGUA
[1]
  apparent Kd: 96.8 nM
[2]
  apparent Kd: 76.9 nM

## CUGUAACAUGAGGAUCACCCAUGUCAGGAUAUCUAUCAUAGCAUCGAAAGAUGCGGGUAGAGAAGGGACUAUCC
[3]
  apparent Kd: 17 nM
[4]
  apparent Kd: 18.2 nM

## AAGAAGUCAGGAUAUACAUGAGGAUCACCCAUGUAAAAGAAAGAAAAGGGAAAGAAAAGUAGAAGGGACAAGAA
[3]
  apparent Kd: 26.7 nM
[4]
  apparent Kd: 32.2 nM

## AAGAUGUAAGGAUAUGCUGCUCGUCACAAAAGUGAUGAGUAGCAGAAGGUACAUGAGGAUCACCCAUGUAGAGA
[3]
  apparent Kd: 31.4 nM
[4]
  apparent Kd: 55.7 nM

## AUAUCUAUAUCAGGAUAUGGACAGGCCUGUCCGUAUUGAGACAGUAACAUGAGGAUCACCCAUGUCCAGAAGGGAUCGAUAUAU
[3]
  apparent Kd: 38.6 nM
[4]
  apparent Kd: 41.8 nM

## AAAAAACAUGAGGAUCACCCAUGUAAGGAUAUGCUGAAAAACACGGAAAAAACGUGCAGCAGAAGGUACAAAAG
[3]
  apparent Kd: 59.5 nM
[4]
  apparent Kd: 85.9 nM

## UUCUUUCCUCAUGUACAUGAGGAACAUGAGGAUCACCCAUGUAGAAGGAUUUCCCUUAAAUUAAAAUAGGAUAUACAUAUAUUU
[3]
  apparent Kd: 27.9 nM
[4]
  apparent Kd: 24.7 nM

## AUAUGAGCUAUGGAGGAUAUCCAUAACAAGACAUGAGGAUCACCCAUGUAAUCAAAACAAUAAUGGGAGAAGGCCAUAGCUCAAU
[1]
  apparent Kd: 67.8 nM
[2]
  apparent Kd: 76.5 nM

## UUGGACGUCGUAGGAUAUUUAGGAUAUUCCUACAUGAGGAUCACCCAUGUUGACAUGGAAGAAGGACAGAAGGACGAUGUCCAU
[1]
  apparent Kd: 24.1 nM
[2]
  apparent Kd: 8.23 nM

## GAAGAUGGUGAGGAUAUCAUUAACCACAUCGGAUGAGAAGGUACCACAUGAGGAUCACCCAUGUACAUAUUACU
[3]
  apparent Kd: 22.4 nM
[4]
  apparent Kd: 22.9 nM

## ACGCUUUGGGAGAAGGUACGUUAAAUUUUUUCCACAUGAGGAUCACCCAUGUAAGGAUAUCCCAUCGUUAAAUAGUCUUCAGCA
[3]
  apparent Kd: 9.45 nM
[4]
  apparent Kd: 9.02 nM

## UGGUACUAGGGAGGAUAUGGGUAGAUACAUGAGGAUCACCCAUGUUUAAGAAUGCCGAGAGGCAACUAGAAGGCCCUAGUACCU
[1]
  apparent Kd: 549 nM
[2]
  apparent Kd: 319 nM

## UCAUAAUUGAUCCUAUUUACCAACAUGAGGAUCACCCAUGUGCAGGAUAUGCUAAAGAUAGAUAAGCAGAAGGGCAAAUACAUA
[3]
  apparent Kd: 162 nM
[4]
  apparent Kd: 756 nM

## AAUUUAAAGGGAGGAUAUACAUGAGGAUCACCCAUGUAAUAAUAUGAUAUUUUUUUUGUAUGAGUGUAGAAGGCCCAAAUAAAA
[3]
  apparent Kd: 51.6 nM
[4]
  apparent Kd: 61 nM

## UGGUGACGUUUCUUCUCGACAUGAGGAUCACCCAUGUAGACAGAGGAUAUCCGAGUUGCCAAUAAGGAGAAGGCUGACUGCGAA
[3]
  apparent Kd: 6.61 nM
[4]
  apparent Kd: 10.2 nM

## GAUCAACAUGAGGAUCACCCAUGUGAGGAUAUGAUACUAUGUACUUCGGUACAUAGUAUCAGAAGGCACUAGGA
[3]
  apparent Kd: 65.6 nM
[4]
  apparent Kd: 192 nM

## AGAUAGUUAUAACGCCAUCCCUACAUGAGGAUCACCCAUGUGCAGGAUAUAGGCUUGAAGCAGACCUAGAAGGGCACAGGCUGA
[3]
  apparent Kd: 8.34 nM
[4]
  apparent Kd: 22.2 nM

## UUCUUUCCUCAUGUACAUGAGGAACAUGAGGAUCACCCAUGUAGAAGGAUUUCAAUUAAAUUAAAAUAGGAUAUACAUCUAUUU
[3]
  apparent Kd: 10.4 nM
[4]
  apparent Kd: 9.34 nM

## UUUAUGUAGGAGAAGGAGGACUUCAUGAGGAUCACCCAUGUGUUAGGACUUAGGAUAUUUGACGACAUGAGGAUCACCCAUGUG
[1]
  apparent Kd: 64.3 nM
[2]
  apparent Kd: 56.5 nM

## AUAAAUAUAGCGAUAUGAUCGAGAGAUCAUGUCGCUAAUAUUAGAAGGACAUGAGGAUCACCCAUGUAGGAUAUGGGAGUAUAA
[1]
  apparent Kd: 107 nM
[2]
  apparent Kd: 55.1 nM

## UAUAUAUAGGCAGGAUAUACAUGUAUAUAUAAUAUAUUAUAUAUUAUUACAUGAGGAUCACCCAUGUAGAAGGGCCAUAUUAUA
[3]
  apparent Kd: 41.3 nM
[4]
  apparent Kd: 65.9 nM

## GCCGUUAAAGGAUAUACAUGAGGAUCACCCAUGUCGGUAUAAAAUUUACCGCCUCCCUGUAGAAGGUUAAGGCA
[3]
  apparent Kd: 15.6 nM
[4]
  apparent Kd: 19.8 nM

## CGAGAUCUUGAGAAGGCAUAAUAUAUAAUACCACAUGUUUACAUGAGGAUCACCCAUGUUUCCUAUGAGGAUAUCAGGAUUUCG
[3]
  apparent Kd: 20.9 nM
[4]
  apparent Kd: 17.1 nM

## UUUUUUGUUGUGAGGAUAUCGUAGUUAUUUUGUUACGAGAAGGCACAUGAGGAUCACCCAUGUUUUUUGAUGUU
[3]
  apparent Kd: 23.8 nM
[4]
  apparent Kd: 82.6 nM

## GUUAUGUUAGGAUAUGCUUAUGGUGGGUGCUCAGAUAUGAUGCAGAAGGGACAUGAGGAUCACCCAUGUACUGU
[3]
  apparent Kd: 484 nM
[4]
  apparent Kd: 310 nM

## AAACAUGUCCGAGGAUAUCUGAGAUCAUUUUCAAGAGAAGGCGGACAUGAGGAUCACCCAUGUCUCUCCUCAUCGACUCCAAAU
[3]
  apparent Kd: 6.32 nM
[4]
  apparent Kd: 21.1 nM

## GUGAGUAGUCAGGAUAUGCUGUACAAAAGUACAGCAGAAGGGAUUACAUGAGGAUCACCCAUGUUUACUUCAUG
[3]
  apparent Kd: 73.1 nM
[4]
  apparent Kd: 279 nM
